Test results from ChEMBL document CHEMBL1131415, “Structure-activity relationships for antiplasmodial activity among 7-substituted 4-aminoquinolines” (J Med Chem, 1998).

What was measured:
Type in all cases: functional, organism-based
Plasmodium falciparum [1] = experiment: In vitro antiplasmodial activity against chloroquine-sensitive Plasmodium falciparum Haiti 135
How it was run: (§1)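 Cloned P. falciparum (chloroquine-susceptible Haiti-13524 or chloroquine-resistant Indochina I), synchronous early ring stage, 2% red cell suspension at 0.2% parasitemia. Exposed to varying AQ concentrations 48 h, then same concentrations plus 0.5 µCi 3H-hypoxanthine for additional 18 h. IC50 from linear regression of percent inhibition of 3H-hypoxanthine accumulation vs log concentration; triplicate determinations, chloroquine control.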

Plasmodium falciparum [2] = experiment: In vitro anti-plasmodial activity against chloroquine-resistant Plasmodium falciparum Indochina I; how it was run: as §1
Plasmodium falciparum [3] = experiment: In vitro antiplasmodial activity against chloroquine-resistant Plasmodium falciparum Indochina I; how it was run: as §1

| SMILES | IC50 (Plasmodium falciparum [1]) [nM] | IC50 (Plasmodium falciparum [2]) [nM] | IC50 (Plasmodium falciparum [3]) [nM] |
| --- | --- | --- | --- |
| CCN(CC)CCCCCCCCCCNc1ccnc2cc(Br)ccc12 | 6 | 17 |  |
| CCN(CC)CCNc1ccnc2cc(Cl)ccc12 | 7 |  | 5 |
| CCN(CC)CCCCCCCCCCNc1ccnc2cc(C(F)(F)F)ccc12 | 10 | 20 |  |
| CCN(CC)CCCNc1ccnc2cc(Cl)ccc12 | 5 |  | 6 |
| CCN(CC)CC(C)Nc1ccnc2cc(OC)ccc12 (stereo not drawn) | 94 |  | 180 |
| CCN(CC)CC(C)Nc1ccnc2cc(Cl)ccc12 (stereo not drawn) | 8 |  | 10 |
| CCN(CC)CCCNc1ccnc2cc(I)ccc12 | 3 |  | 4 |
| CCN(CC)CC(C)Nc1ccnc2cc(I)ccc12 (stereo not drawn) | 7 |  | 7 |
| CCN(CC)CCCCCCCCCCCCNc1ccnc2cc(C(F)(F)F)ccc12 | 5 | 25 |  |
| CCN(CC)CCCNc1ccnc2cc(C(F)(F)F)ccc12 | 15 |  | 18 |
| CCN(CC)CCCCCCCCCCCCNc1ccnc2cc(I)ccc12 | 10 | 20 |  |
| CCN(CC)CC(C)Nc1ccnc2cc(C(F)(F)F)ccc12 (stereo not drawn) | 50 |  | 50 |
| CCN(CC)CC(C)Nc1ccnc2cc(Br)ccc12 (stereo not drawn) | 11 |  | 12 |
| CCN(CC)CCCNc1ccnc2cc(Br)ccc12 | 4 |  | 6 |
| CCN(CC)CCCCNc1ccnc2cc(Cl)ccc12 | 5 |  | 51 |
| CCN(CC)CCCCCCCCCCNc1ccnc2cc(I)ccc12 | 6 | 16 |  |
| CCN(CC)CCCCCCCCCCCCNc1ccnc2cc(OC)ccc12 | 17 | 90 |  |
| CCN(CC)CCCCCCCCCCCCNc1ccnc2cc(F)ccc12 | 8 | 25 |  |
| CCN(CC)CCNc1ccnc2cc(OC)ccc12 | 48 |  | 155 |
| CCN(CC)CCCC(C)Nc1ccnc2cc(Br)ccc12 (stereo not drawn) | 5 |  | 90 |

| SMILES | IC50 (Plasmodium falciparum [1]) [nM] | IC50 (Plasmodium falciparum [2]) [nM] | IC50 (Plasmodium falciparum [3]) [nM] |
| --- | --- | --- | --- |
| CCN(CC)CCCC(C)Nc1ccnc2cc(I)ccc12 (stereo not drawn) | 4 |  | 35 |
| CCN(CC)CCCNc1ccnc2cc(OC)ccc12 | 150 |  | 900 |
| CCN(CC)CCCC(C)Nc1ccnc2cc(OC)ccc12 (stereo not drawn) | 55 |  | 3000 |
| CCN(CC)CCCC(C)Nc1ccnc2cc(C(F)(F)F)ccc12 (stereo not drawn) | 16 |  | 45 |
| CCN(CC)CCCCCCCCCCNc1ccnc2cc(OC)ccc12 | 10 | 170 |  |
| CCN(CC)CCNc1ccnc2cc(C(F)(F)F)ccc12 | 30 |  | 41 |
| CCN(CC)CCCNc1ccnc2cc(F)ccc12 | 23 |  | 120 |
| CCN(CC)CCCCCCCCNc1ccnc2cc(Cl)ccc12 | 4 | 41 |  |
| CCN(CC)CCNc1ccnc2cc(F)ccc12 | 35 |  | 60 |
| CCN(CC)CCCCCCCCCCNc1ccnc2cc(F)ccc12 | 7 | 40 |  |
| CCN(CC)CC(C)Nc1ccnc2cc(F)ccc12 (stereo not drawn) | 30 |  | 60 |
| CCN(CC)CCCCCCCCCCCCNc1ccnc2cc(Br)ccc12 | 8 | 18 |  |
| CCN(CC)CCCCCCCCCCNc1ccnc2cc(Cl)ccc12 | 6 | 13 |  |
| CCN(CC)CCNc1ccnc2cc(Br)ccc12 | 7 |  | 7 |
| CCN(CC)CCNc1ccnc2cc(I)ccc12 | 6 |  | 6 |
| CCN(CC)CCCC(C)Nc1ccnc2cc(F)ccc12 (stereo not drawn) | 20 |  | 500 |
| CCN(CC)CCCCCNc1ccnc2cc(Cl)ccc12 | 6 |  | 58 |
| CCN(CC)CCCCCCCCCCCCNc1ccnc2cc(Cl)ccc12 | 13 | 11 |  |
| CCN(CC)CCCCCCNc1ccnc2cc(Cl)ccc12 | 5 |  | 56 |
